Measurements published in article PMC8612936 (The Lancet. Infectious Diseases, 2021).
In brackets after ≈: the same amount, converted by molar mass. Several values for one entry are separate records, joined by “and”; a condition that tells them apart may be missing. Equal entries are not always repeated. Entries after “also recorded” stand apart in the source; their conditions may differ.

Key:
[1] = Single ascending dose study; type: in vivo, human
[2] = Volunteer infection study; type: in vivo, human
Procedure, shortened: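 Intravenously inoculated, blood-stage P falciparum-infected healthy volunteers received one fasted oral dose (150, 400 or 800 mg). They stayed in the clinic until day 4, then attended outpatient follow-up to day 44.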

[3] = SAD: M5717 whole-blood pharmacokinetics; type: in vivo, human; conditions: for Vd/F / half-life / AUC(0-inf) / AUC(0-t): whole blood; for AUC(0-t): SAD 2100 mg oral, N=1
[4] = VIS: M5717 whole-blood pharmacokinetics; type: in vivo; conditions: human, po
Procedure, shortened: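 Healthy malaria-naive adults (18–55 y) were inoculated intravenously with about 2800 viable P falciparum-infected erythrocytes on day −8. On day 1 they took a single oral capsule dose (150, 400 or 800 mg) with 250 mL water after fasting ≥8 h, with no food until 4 h. The test compound was measured in whole blood (LLOQ 1 ng/mL), giving AUC0–∞, apparent terminal t½ and Vz/F.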

Plasmodium falciparum [5] = test: VIS: parasite clearance kinetics and recrudescence; type: in vivo; conditions: for PRR48 (95% CI), second phase: cohort estimate
Procedure, shortened: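 Volunteers were given about 2800 viable P falciparum-infected erythrocytes intravenously on day −8. Parasitaemia was measured by qPCR of the 18S rRNA gene, twice daily from day 4 after inoculation. A single fasted oral dose (150, 400 or 800 mg) was given when parasitaemia was expected to reach ≥5000 parasites/mL. […] Recrudescence was followed to day 28; artemether–lumefantrine was given on recrudescence or at day 21.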

Plasmodium spp = conditions: cited from earlier work
[6] = oral administration of 3–5 mg/kg; cited from earlier work
CYP3A4 = conditions: preclinical studies, no reference given; cited from earlier work
Plasmodium falciparum [7] = conditions: cited from earlier work
M5717-resistant mutants = conditions: pyronaridine partnered with M5717; cited from earlier work
[8] = SAD 2100 mg single oral dose, N=1
[9] = SAD, all 49 participants dosed with M5717

O=C(NCCN1CCCC1)c1cc(-c2ccc(CN3CCOCC3)cc2)nc2ccc(F)cc12 [M5717]
M5717-related dizziness ([1]; 1800 mg only): three | M5717-related blurred vision ([1]; 1800 mg or 2100 mg groups only): four | M5717-related oral hypoesthesia ([1]; 1800 mg or 2100 mg groups only): three | Any adverse event ([1]; SAD 50 mg single oral dose): 6 (100%) n (%) | Moderate adverse event (grade 2) ([1]; SAD 50 mg single oral dose): 1 (17%) n (%) | Moderate adverse event (grade 2) related to study treatment ([1]; SAD 50 mg single oral dose): 0 n (%) | Severe adverse event (grade 3) ([1]; SAD 50 mg single oral dose): 1 (17%) n (%) | Any adverse event ([1]; SAD 100 mg single oral dose): 5 (83%) n (%) | Moderate adverse event (grade 2) ([1]; SAD 100 mg single oral dose): 1 (17%) n (%) | Moderate adverse event (grade 2) related to study treatment ([1]; SAD 100 mg single oral dose): 0 n (%) | Severe adverse event (grade 3) ([1]; SAD 100 mg single oral dose): 0 n (%) | Any adverse event ([1]; SAD 200 mg single oral dose): 3 (50%) n (%) | Moderate adverse event (grade 2) ([1]; SAD 200 mg single oral dose): 0 n (%) | Moderate adverse event (grade 2) related to study treatment ([1]; SAD 200 mg single oral dose): 0 n (%) | Severe adverse event (grade 3) ([1]; SAD 200 mg single oral dose): 0 n (%) | Any adverse event ([1]; SAD 400 mg single oral dose): 4 (67%) n (%) | Moderate adverse event (grade 2) ([1]; SAD 400 mg single oral dose): 0 n (%) | Moderate adverse event (grade 2) related to study treatment ([1]; SAD 400 mg single oral dose): 0 n (%) | Severe adverse event (grade 3) ([1]; SAD 400 mg single oral dose): 0 n (%) | Any adverse event ([1]; SAD 600 mg single oral dose): 3 (50%) n (%) | Moderate adverse event (grade 2) ([1]; SAD 600 mg single oral dose): 1 (17%) n (%) | Moderate adverse event (grade 2) related to study treatment ([1]; SAD 600 mg single oral dose): 0 n (%) | Severe adverse event (grade 3) ([1]; SAD 600 mg single oral dose): 0 n (%) | Any adverse event ([1]; SAD 1000 mg single oral dose): 4 (67%) n (%) | Moderate adverse event (grade 2) ([1]; SAD 1000 mg single oral dose): 0 n (%) | Moderate adverse event (grade 2) related to study treatment ([1]; SAD 1000 mg single oral dose): 0 n (%) | Severe adverse event (grade 3) ([1]; SAD 1000 mg single oral dose): 0 n (%) | Any adverse event ([1]; SAD 1250 mg single oral dose): 5 (83%) n (%) | Moderate adverse event (grade 2) ([1]; SAD 1250 mg single oral dose): 1 (17%) n (%) | Moderate adverse event (grade 2) related to study treatment ([1]; SAD 1250 mg single oral dose): 1 (17%) n (%) | Severe adverse event (grade 3) ([1]; SAD 1250 mg single oral dose): 0 n (%) | Any adverse event ([1]; SAD 1800 mg single oral dose): 6 (100%) n (%) | Moderate adverse event (grade 2) ([1]; SAD 1800 mg single oral dose): 0 n (%) | Moderate adverse event (grade 2) related to study treatment ([1]; SAD 1800 mg single oral dose): 0 n (%) | Severe adverse event (grade 3) ([1]; SAD 1800 mg single oral dose): 0 n (%) | Any adverse event [1, 8]: 1 (100%) n (%) | Any adverse event related to study treatment [1, 8]: 1 (100%) n (%) | Moderate adverse event (grade 2) [1, 8]: 1 (100%) n (%) | Moderate adverse event (grade 2) related to study treatment [1, 8]: 1 (100%) n (%) | Severe adverse event (grade 3) [1, 8]: 0 n (%) | Serious adverse events ([1]; SAD and VIS): No adverse event was serious; also recorded: No serious adverse events | Severity of adverse events related to M5717 ([1]; SAD and VIS): mild or moderate | Vital signs, ECGs, clinical laboratory parameters ([1]; SAD and VIS): No dose-related trends | Participants with adverse events related to M5717 [1, 9]: 12 (24%) n (%) | Participants with at least one adverse event [1, 9]: 37 (76%) n (%) | Dose up to which M5717 is well tolerated ([1]; single oral dose, healthy adults): ≤ 1250 mg | Any adverse event ([2]; VIS 150 mg single oral dose): 6 (100%) n (%) | Any adverse event related to study treatment ([2]; VIS 150 mg single oral dose): 0 n (%) | Moderate adverse event (grade 2) ([2]; VIS 150 mg single oral dose): 2 (33%) n (%) | Moderate adverse event (grade 2) related to study treatment ([2]; VIS 150 mg single oral dose): 0 n (%) | Severe adverse event (grade 3) ([2]; VIS 150 mg single oral dose): 0 n (%) | Any adverse event ([2]; VIS 400 mg single oral dose): 8 (100%) n (%) | Moderate adverse event (grade 2) ([2]; VIS 400 mg single oral dose): 3 (38%) n (%) | Moderate adverse event (grade 2) related to study treatment ([2]; VIS 400 mg single oral dose): 0 n (%) | Severe adverse event (grade 3) ([2]; VIS 400 mg single oral dose): 0 n (%) | Any adverse event ([2]; VIS 800 mg single oral dose): 7 (88%) n (%) | Any adverse event related to study treatment ([2]; VIS 800 mg single oral dose): 0 n (%) | Moderate adverse event (grade 2) ([2]; VIS 800 mg single oral dose): 2 (25%) n (%) | Moderate adverse event (grade 2) related to study treatment ([2]; VIS 800 mg single oral dose): 0 n (%) | Severe adverse event (grade 3) ([2]; VIS 800 mg single oral dose): 1 (13%) n (%) | Participants with at least one adverse event after M5717 dosing ([2]; VIS, all 22 participants): 21 (95%) n (%) | Time of peak whole-blood concentration after dosing ([3]; across dose levels, SAD and VIS): approximately 2 h | Time with M5717 concentration at least 3 ng/mL in all participants ([3]; doses of 150 mg and higher): at least 168 h | Time with M5717 concentration 10 ng/mL or higher in all participants ([3]; doses of 400 mg or higher): at least 168 h | Terminal half-life predicted before the study ([3]; human, prediction before the study): 10.4 days | Vd/F ([3]; human, oral): 5880 to 9510 L | half-life ([3]; human, oral): 4.42 to 8.04 days | half-life ([3]; human, oral, 200 mg): 5.54 to 6.04 days | AUC(0-inf) ([3]; human, po, 50 mg): 997 ng·h/mL | Vd/F ([3]; human, po, 50 mg): 7640 L | half-life ([3]; human, po, 50 mg): 5.54 days | AUC(0-inf) ([3]; human, po, 100 mg): 1710 ng·h/mL | Vd/F ([3]; human, po, 100 mg): 8890 L | half-life ([3]; human, po, 100 mg): 5.54 days | AUC(0-inf) ([3]; human, po, 200 mg): 3500 ng·h/mL | Vd/F ([3]; human, po, 200 mg): 9510 L | half-life ([3]; human, po, 200 mg): 6.04 days | Vd/F ([3]; human, po, 400 mg): 7100 L | half-life ([3]; human, po, 400 mg): 6.46 days | Vd/F ([3]; human, po, 600 mg): 7160 L | half-life ([3]; human, po, 600 mg): 7.54 days | Vd/F ([3]; human, po, 1000 mg): 6770 L | half-life ([3]; human, po, 1000 mg): 7.04 days | Vd/F ([3]; human, po, 1250 mg): 6830 L | half-life ([3]; human, po, 1250 mg): 7.5 days | Vd/F ([3]; human, po, 1800 mg): 7060 L | half-life ([3]; human, po, 1800 mg): 7.54 days | AUC(0-inf) ([3]; human, po, 2100 mg): 43000 ng·h/mL | Vd/F ([3]; human, po, 2100 mg): 7870 L | half-life ([3]; human, po, 2100 mg): 5.83 days | AUC(0-t) ([3]; human, po, 2100 mg, AUC0–144h): 27200 ng·h/mL | AUC(0-t) ([3]; human, po, 2100 mg, AUC0–t): 42200 ng·h/mL | AUC(0-inf) ([4]; 150 mg): 3100 ng·h/mL | Vd/F ([4]; 150 mg): 5880 L | half-life ([4]; 150 mg): 4.42 days | Vd/F ([4]; 400 mg): 6530 L | half-life ([4]; 400 mg): 6.08 days | Vd/F ([4]; 800 mg): 8890 L | half-life ([4]; 800 mg): 8.04 days | Time of recrudescence after M5717 dosing (Plasmodium falciparum [5]; VIS 150 mg, individual participants): 10 days and 11 days and 19 days | Recrudescence incidence (Plasmodium falciparum [5]; VIS 150 mg, six participants): 50% | PRR48 (95% CI), second phase (Plasmodium falciparum [5]; VIS 400 mg single oral dose, N=6): 5127 (1006 to 26 132) | Time of recrudescence after M5717 dosing (Plasmodium falciparum [5]; VIS 400 mg, both participants): 12 days | Recrudescence incidence (Plasmodium falciparum [5]; VIS 400 mg, eight participants): 25% | PRR48 (95% CI), second phase (Plasmodium falciparum [5]; VIS 800 mg single oral dose, N=7): 436 (179 to 1061) | Recrudescence (Plasmodium falciparum [5]; VIS 800 mg, up to 21 days after dosing): No recrudescence | Duration of initial slow parasite clearance phase (Plasmodium falciparum [5]; VIS 150, 400, 800 mg): 35 to 55 h | Parasite clearance following M5717 dosing (Plasmodium falciparum [5]; VIS 150, 400, 800 mg): all participants | Minimum inhibitory concentration (MIC) (Plasmodium spp; estimated in mice): 3 ng/mL (≈ 6.49 nM) | Minimum parasiticidal concentration (Plasmodium spp; estimated in mice): 10 ng/mL | Lag in antimalarial activity (Plasmodium spp; in vitro and in the mouse efficacy model): 24 to 48 h | Half-life in preclinical animal studies [6]: 18 to 20 h | Active or toxic metabolites (CYP3A4): no active or toxic metabolites identified | Potency against Plasmodium falciparum (Plasmodium falciparum [7]): nanomolar potency

COc1ccc2nc3cc(Cl)ccc3c(Nc3cc(CN4CCCC4)c(O)c(CN4CCCC4)c3)c2n1 [pyronaridine]
Selection of M5717-resistant mutants (M5717-resistant mutants): prevented selection of M5717-resistant mutants
